Experimental findings from ChEMBL document CHEMBL4052592, “Identification of Cyclic Depsipeptides and Their Dedicated Synthetase from Hapsidospora irregularis” (J Nat Prod, 2017) are described below.

Calls of active or inactive are those of the source. The rule behind the calls is not given here.

Format in all cases: cell-based
For data set [1], the target named is Transient receptor potential cation channel subfamily A member 1 (Homo sapiens, UniProt O75762). The data set can be described thus: Activation of human TRPA1 expressed in HEK293 cells assessed as induction of calcium influx at 100 uM by fluro 4-AM dye-based fluorescence assay. The conditions noted are these: hek293, 100 µM. Summed up: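 Stable HEK-293 line grown to confluence on gelatin-coated wells (DMEM:F12, 5% FBS, geneticin 300 μg/mL). Cells loaded 1 h at 37 °C with Fluo 4-Direct/LHC-9, washed into LHC-9 with 1 mM probenecid and Trypan Red, then held 30 min at 37 °C. Compound added at 3× in calcium assay buffer. Fluorescence read 1 min at 37 °C as max ΔF/s versus medium only, expressed as % of 250 μM 2,4-ditert-butylphenol response. At least three replicates.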

Data set [2] addresses T1, Transient receptor potential cation channel subfamily V member 3 (Homo sapiens) (UniProt Q8NET8).
T1 sequence (whole entry): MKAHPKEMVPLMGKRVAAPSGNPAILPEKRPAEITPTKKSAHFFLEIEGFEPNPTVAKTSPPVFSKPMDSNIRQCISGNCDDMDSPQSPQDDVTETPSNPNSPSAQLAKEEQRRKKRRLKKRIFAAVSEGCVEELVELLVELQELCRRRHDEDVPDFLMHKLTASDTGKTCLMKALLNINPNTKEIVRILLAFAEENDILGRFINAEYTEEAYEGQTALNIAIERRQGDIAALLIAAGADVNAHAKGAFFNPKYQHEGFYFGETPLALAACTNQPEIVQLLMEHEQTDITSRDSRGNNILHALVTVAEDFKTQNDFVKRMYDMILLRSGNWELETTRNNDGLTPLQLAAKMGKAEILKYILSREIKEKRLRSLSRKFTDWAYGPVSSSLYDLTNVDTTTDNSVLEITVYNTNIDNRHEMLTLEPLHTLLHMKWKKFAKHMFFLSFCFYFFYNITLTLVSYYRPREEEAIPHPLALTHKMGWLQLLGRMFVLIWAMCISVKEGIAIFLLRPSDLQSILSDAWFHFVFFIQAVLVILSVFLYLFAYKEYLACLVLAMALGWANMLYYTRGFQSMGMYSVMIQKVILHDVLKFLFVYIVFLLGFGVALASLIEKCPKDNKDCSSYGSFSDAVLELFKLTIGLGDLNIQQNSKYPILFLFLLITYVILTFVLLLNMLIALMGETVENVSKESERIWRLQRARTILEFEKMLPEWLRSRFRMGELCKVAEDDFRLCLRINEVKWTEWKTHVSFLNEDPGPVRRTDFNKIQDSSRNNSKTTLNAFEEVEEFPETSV
The data set can be described thus: Activation of human TRPV3 expressed in HEK293 cells assessed as induction of calcium influx at 100 uM by fluro 4-AM dye-based fluorescence assay. The method in brief:
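Confluent HEK-293 cells stably expressing the channel are dye-loaded 1 h at 37 °C, washed, and equilibrated 30 min at 37 °C in LHC-9 with 1 mM probenecid. Compounds are dosed at 3× in calcium assay buffer. The 1-min read at 37 °C gives max ΔF/s over medium, reported as % of the 300 μM carvacrol agonist control. At least three replicates.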

Data set [3] deals with Transient receptor potential cation channel subfamily V member 4 (Homo sapiens) (UniProt Q9HBA0). The data set can be described thus: Activation of human TRPV4 expressed in HEK293 cells assessed as induction of calcium influx at 100 uM by fluro 4-AM dye-based fluorescence assay. Summed up:
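HEK-293 stable overexpressors on gelatin-coated plates are loaded with Fluo 4-AM (1 h, 37 °C), then given probenecid/Trypan Red LHC-9 and 30 min at 37 °C. Treatments are prepared at 3× in LHC9, with 1-min monitoring at 37 °C. Max ΔF/s versus medium only is given as % of the 30 nM GSK1016790A control. Three replicates minimum.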

For data set [4], the target named is Transient receptor potential cation channel subfamily V member 1 (Homo sapiens) (UniProt Q8NER1). Nature of the data set: Activation of human TRPV1 expressed in BEAS-2B cells assessed as induction of calcium influx at 100 uM by fluro 4-AM dye-based fluorescence assay. The method in brief: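 TRPV1-overexpressing BEAS-2B cells are loaded with Fluo 4-Direct/LHC-9 at room temperature, washed into LHC-9 containing probenecid and Trypan Red, and incubated 30 min at 37 °C. Test solution is made at 3× in LHC9. Fluorescence is followed 1 min at 37 °C. Max ΔF/s relative to medium is expressed as % of the response to 10 μM capsaicin. Minimum triplicate.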

Data set [5] addresses Transient receptor potential cation channel subfamily M member 8 (Homo sapiens) (UniProt Q7Z2W7). The data set can be described thus: Activation of human TRPM8 expressed in HEK293 cells assessed as induction of calcium influx at 100 uM by fluro 4-AM dye-based fluorescence assay. The method in brief: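 Uses the same HEK-293 stable-line culture and Fluo 4-AM loading (1 h, 37 °C), followed by the probenecid/Trypan Red LHC-9 wash and 30 min equilibration at 37 °C. Treatment is made at 3× in LHC9. Max ΔF/s is read over 1 min at 37 °C, normalized to medium-only and given as % of the 25 μM icilin control. Three or more replicates.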

Sequence of Transient receptor potential cation channel subfamily M member 8 (Homo sapiens) (Q7Z2W7 whole entry, looked up): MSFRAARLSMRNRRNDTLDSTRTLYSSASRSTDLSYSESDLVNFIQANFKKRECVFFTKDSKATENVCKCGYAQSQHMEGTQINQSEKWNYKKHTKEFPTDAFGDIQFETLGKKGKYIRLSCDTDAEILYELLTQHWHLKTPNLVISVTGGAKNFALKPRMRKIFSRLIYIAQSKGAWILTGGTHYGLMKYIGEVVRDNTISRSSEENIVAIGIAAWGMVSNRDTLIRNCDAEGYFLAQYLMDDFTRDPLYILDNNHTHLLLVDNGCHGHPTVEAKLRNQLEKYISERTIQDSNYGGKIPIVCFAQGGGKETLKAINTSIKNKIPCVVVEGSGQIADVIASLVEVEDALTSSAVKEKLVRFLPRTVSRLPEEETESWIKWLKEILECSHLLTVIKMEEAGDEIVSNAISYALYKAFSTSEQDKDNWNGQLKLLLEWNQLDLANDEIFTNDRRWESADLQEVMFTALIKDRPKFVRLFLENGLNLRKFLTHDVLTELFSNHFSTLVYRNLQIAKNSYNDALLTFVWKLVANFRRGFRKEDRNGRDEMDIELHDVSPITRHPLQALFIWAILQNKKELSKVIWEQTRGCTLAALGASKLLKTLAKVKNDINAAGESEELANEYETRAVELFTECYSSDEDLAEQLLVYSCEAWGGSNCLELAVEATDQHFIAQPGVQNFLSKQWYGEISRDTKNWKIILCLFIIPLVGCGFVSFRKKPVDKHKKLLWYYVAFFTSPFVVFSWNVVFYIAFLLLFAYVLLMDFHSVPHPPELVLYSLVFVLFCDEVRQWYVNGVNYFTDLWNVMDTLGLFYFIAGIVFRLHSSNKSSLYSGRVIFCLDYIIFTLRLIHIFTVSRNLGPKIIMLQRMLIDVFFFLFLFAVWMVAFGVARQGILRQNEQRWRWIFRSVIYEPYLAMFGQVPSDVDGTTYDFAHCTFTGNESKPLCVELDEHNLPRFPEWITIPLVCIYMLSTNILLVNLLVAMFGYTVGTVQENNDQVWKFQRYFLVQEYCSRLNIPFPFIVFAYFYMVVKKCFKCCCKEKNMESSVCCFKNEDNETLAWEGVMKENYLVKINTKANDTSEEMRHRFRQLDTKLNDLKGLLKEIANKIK
Sequence of Transient receptor potential cation channel subfamily A member 1 (O75762 whole entry): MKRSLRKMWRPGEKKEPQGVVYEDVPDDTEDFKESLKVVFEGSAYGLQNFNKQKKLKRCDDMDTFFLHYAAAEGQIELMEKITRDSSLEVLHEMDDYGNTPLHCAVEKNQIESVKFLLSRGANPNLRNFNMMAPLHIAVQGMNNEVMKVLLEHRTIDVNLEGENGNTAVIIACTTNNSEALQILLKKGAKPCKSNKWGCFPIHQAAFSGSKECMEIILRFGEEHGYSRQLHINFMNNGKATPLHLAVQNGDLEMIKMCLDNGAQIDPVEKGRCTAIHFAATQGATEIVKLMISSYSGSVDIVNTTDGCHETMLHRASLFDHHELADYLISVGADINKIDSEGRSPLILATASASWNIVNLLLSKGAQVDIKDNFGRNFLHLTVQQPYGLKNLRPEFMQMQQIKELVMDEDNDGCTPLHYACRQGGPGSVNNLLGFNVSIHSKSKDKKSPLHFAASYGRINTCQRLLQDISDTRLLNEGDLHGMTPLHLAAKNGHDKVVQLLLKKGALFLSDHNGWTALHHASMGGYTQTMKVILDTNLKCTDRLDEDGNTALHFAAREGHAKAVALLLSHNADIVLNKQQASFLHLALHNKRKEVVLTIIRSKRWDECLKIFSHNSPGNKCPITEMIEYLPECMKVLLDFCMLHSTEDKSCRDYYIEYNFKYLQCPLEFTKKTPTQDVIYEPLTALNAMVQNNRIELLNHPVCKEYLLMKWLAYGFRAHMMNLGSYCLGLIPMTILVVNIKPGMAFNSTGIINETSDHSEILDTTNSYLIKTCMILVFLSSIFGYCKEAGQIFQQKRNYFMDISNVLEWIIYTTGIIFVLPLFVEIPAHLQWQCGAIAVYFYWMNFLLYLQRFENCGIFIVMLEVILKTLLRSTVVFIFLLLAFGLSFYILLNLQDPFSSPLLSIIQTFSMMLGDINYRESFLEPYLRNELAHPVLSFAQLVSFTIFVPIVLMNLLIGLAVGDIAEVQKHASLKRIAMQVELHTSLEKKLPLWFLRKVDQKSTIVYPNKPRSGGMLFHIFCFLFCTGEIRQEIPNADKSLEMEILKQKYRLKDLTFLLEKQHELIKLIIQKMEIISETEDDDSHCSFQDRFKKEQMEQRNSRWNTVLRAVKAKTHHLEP
Sequence of Transient receptor potential cation channel subfamily V member 4 (Homo sapiens) (Q9HBA0 whole entry): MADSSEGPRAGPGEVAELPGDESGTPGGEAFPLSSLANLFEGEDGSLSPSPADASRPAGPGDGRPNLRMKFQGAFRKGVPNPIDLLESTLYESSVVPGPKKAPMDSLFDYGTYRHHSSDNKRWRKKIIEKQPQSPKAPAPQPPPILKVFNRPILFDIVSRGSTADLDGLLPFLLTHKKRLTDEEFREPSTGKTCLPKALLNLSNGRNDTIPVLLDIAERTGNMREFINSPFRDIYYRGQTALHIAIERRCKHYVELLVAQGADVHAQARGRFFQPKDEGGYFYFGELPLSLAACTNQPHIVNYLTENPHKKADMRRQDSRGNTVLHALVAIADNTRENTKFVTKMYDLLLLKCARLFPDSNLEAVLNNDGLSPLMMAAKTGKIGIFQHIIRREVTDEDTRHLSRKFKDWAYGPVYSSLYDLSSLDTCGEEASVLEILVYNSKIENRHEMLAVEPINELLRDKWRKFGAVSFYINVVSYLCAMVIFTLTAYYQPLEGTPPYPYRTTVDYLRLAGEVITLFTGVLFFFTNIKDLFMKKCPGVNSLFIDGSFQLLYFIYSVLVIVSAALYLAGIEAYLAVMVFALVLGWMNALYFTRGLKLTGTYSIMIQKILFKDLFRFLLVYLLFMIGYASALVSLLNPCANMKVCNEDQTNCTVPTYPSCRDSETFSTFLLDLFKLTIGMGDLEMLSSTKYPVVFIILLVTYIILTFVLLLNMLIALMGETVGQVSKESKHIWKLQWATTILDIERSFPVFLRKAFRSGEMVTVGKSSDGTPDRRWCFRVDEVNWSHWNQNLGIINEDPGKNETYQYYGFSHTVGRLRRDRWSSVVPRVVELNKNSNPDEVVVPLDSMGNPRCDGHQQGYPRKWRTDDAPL
Sequence of Transient receptor potential cation channel subfamily V member 1 (Homo sapiens) (Q8NER1 whole entry): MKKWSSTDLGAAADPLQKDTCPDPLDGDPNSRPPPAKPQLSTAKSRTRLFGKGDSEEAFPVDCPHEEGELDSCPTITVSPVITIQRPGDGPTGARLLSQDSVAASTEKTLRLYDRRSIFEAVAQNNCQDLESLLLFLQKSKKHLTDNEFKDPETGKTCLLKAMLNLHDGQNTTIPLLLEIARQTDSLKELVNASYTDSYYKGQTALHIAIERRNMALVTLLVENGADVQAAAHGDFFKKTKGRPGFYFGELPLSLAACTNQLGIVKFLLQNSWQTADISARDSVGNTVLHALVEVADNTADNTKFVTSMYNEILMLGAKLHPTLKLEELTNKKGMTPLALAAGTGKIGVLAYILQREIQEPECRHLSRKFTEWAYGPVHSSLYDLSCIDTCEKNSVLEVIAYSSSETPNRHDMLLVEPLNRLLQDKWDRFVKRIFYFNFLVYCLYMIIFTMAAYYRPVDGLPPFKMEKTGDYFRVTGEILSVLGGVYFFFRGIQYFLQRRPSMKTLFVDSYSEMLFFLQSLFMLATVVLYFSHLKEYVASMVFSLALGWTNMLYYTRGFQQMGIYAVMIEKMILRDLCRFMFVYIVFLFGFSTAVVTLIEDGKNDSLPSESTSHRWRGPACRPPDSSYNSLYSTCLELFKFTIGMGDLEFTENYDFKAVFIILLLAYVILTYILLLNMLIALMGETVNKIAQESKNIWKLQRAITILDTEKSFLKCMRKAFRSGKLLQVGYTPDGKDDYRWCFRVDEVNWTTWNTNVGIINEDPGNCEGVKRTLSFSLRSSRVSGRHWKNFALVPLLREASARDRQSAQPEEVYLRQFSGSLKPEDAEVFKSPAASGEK

Turning to `CC(C)C[C@@H]1NC(=O)[C@@H](CC(C)C)OC(=O)CCNC(=O)[C@H](Cc2ccc(O)cc2)NC(=O)[C@H](CC(C)C)OC1=O`, the result in data set [1] was Active. For the same compound, the outcome in data set [2], in data set [3] and in data set [4] was inactive. Also, the result in data set [5] was Active.
As for `CC(C)C[C@@H]1NC(=O)[C@@H](CC(C)C)OC(=O)CCNC(=O)[C@H](Cc2ccccc2)NC(=O)[C@H](CC(C)C)OC1=O`, the result in data set [1] was Active. Moreover, the outcome in data set [2], in data set [3] and in data set [4] was inactive. Besides, the outcome in data set [5] was Active.
